Test results reported in ChEMBL document CHEMBL1152217, “Affinity labeling of the proteasome by a belactosin A derived inhibitor” (Bioorg Med Chem Lett, 2008).
pIC50: −log10 of the molar value. The source made the active and inactive calls. No cut-off for these calls is given here. Residues, ends and D or L forms follow the SMILES beside them. *: point of attachment. Cbz = O=C(OCc1ccccc1)*

Columns and labels:
HeLa = experiment: Growth inhibition of human HeLa cells after 48 hrs by MTT assay; format: functional, cell-based
Method in brief: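 HeLa cells grown in RPMI 1640 with 10% heat-inactivated fetal calf serum plus penicillin/streptomycin under 5% CO2. Inhibitors added at various concentrations for 48 h. Viability by MTT, absorbance at 570 nm. IC50 taken from growth inhibition.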

[1] = Inhibition of chymotrypsin-like activity of 20S proteasome in human erythrocytes
Method in brief: (§1)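 Purified human erythrocyte 20S core particle (100–200 ng) mixed with inhibitors at varied concentrations in 25 mM HEPES pH 7.6, 0.5 mM EDTA, 0.03% SDS; SDS left out for the trypsin-like assay. Started by adding fluorogenic AMC substrate: Suc-LLVY-AMC (chymotrypsin-like), Boc-LRR-AMC (trypsin-like), Z-LLE-AMC (PGPH). Fluorescence read up to 1 h (ex 380, em 460 nm). Activity from slope; IC50 derived.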

[2] = Inhibition of trypsin-like activity of 20S proteasome in human erythrocytes; method in brief: as §1
[3] = Inhibition of PGPH catalytic activity of 20S proteasome in human erythrocytes; method in brief: as §1
[4] = target: T1, Proteasome Macropain subunit MB1 (Homo sapiens) (UniProt P28074); experiment: Binding affinity to 20S proteasome beta5 subunit in intact human HeLa cells at 1 uM by Western blotting analysis; format: cell-based; conditions: TDE = time-dependent effect
T1 sequence (whole entry): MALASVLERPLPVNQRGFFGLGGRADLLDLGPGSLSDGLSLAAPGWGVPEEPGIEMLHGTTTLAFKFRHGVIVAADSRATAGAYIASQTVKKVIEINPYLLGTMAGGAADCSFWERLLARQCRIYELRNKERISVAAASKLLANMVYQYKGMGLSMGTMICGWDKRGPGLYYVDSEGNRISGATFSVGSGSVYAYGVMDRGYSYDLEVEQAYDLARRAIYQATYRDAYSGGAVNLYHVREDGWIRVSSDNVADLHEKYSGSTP
Method in brief: (§2)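 Intact HeLa cells (RPMI 1640, 10% FCS) incubated with 1.0 µM dansyl-KF33955 at 37 °C in serum-free medium for varying times. Cells were pelleted, put in urea/thiourea denaturing buffer at 4 °C and sonicated. Lysates were run on SDS-PAGE and blotted to PVDF. Labeled β subunits were detected with anti-dansyl monoclonal antibody and ECL.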

[5] = target: T2, Proteasome component C5 (Homo sapiens) (UniProt P20618); experiment: Binding affinity to 20S proteasome beta-1 subunit in intact human HeLa cells at 1 uM by Western blotting analysis; format: cell-based; conditions: TDE = time-dependent effect; method in brief: as §2
T2 sequence (whole entry): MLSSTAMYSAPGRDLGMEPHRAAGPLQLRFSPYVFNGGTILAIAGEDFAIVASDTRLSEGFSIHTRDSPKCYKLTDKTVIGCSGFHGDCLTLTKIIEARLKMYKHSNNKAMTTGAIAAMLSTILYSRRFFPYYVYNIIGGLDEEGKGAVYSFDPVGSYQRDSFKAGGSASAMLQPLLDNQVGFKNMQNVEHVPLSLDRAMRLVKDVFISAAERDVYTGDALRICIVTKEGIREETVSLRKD

[6] = target: Proteasome Macropain subunit (Homo sapiens) (UniProt P49721); experiment: Inhibition of clasto-lactacystin binding to beta2 subunit of 20S proteasome in human HeLa cells at 1 uM by Western blotting analysis; format: cell-based
[7] = target: Proteasome subunit beta type-5 (Homo sapiens) (UniProt P28074); experiment: Binding affinity to 20S proteasome beta5 subunit in human erythrocyte at 1 uM after 0.5 hr by Western blotting analysis
[8] = target: Proteasome Macropain subunit (Homo sapiens) (UniProt P49721); experiment: Binding affinity to 20S proteasome beta2 subunit in intact human HeLa cells at 1 uM by Western blotting analysis; format: cell-based; conditions: TDE = time-dependent effect; method in brief: as §2
[9] = target: Proteasome Macropain subunit (Homo sapiens) (UniProt P49721); experiment: Binding affinity to 20S proteasome beta2 subunit in human HeLa cell extract at 1 uM by Western blotting analysis; format: cell-free
Method in brief: (§3)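 26S proteasome extract from HeLa cells at 50–80% confluency. Cells were washed in ice-cold PBS and resuspended in pH 7.5 Tris buffer with sucrose, MgCl2, EDTA, DTT and 1 mM ATP. They were permeabilized with 0.025% digitonin for 5 min on ice, and the cytosol was recovered at 15,000g. The extract was labeled with 1.0 µM dansyl-KF33955 for various times, diluted in 2× denaturing buffer, resolved by SDS-PAGE and immunoblotted with anti-dansyl antibody.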

[10] = target: T1, Proteasome Macropain subunit MB1 (Homo sapiens); experiment: Binding affinity to 20S proteasome beta5 subunit in human HeLa cell extract at 1 uM by Western blotting analysis; format: cell-free; method in brief: as §3
[11] = target: T2, Proteasome component C5 (Homo sapiens); experiment: Binding affinity to 26S proteasome beta-1 subunit in human HeLa cell extract at 1 uM by Western blotting analysis; format: cell-free; method in brief: as §3
[12] = target: T1, Proteasome Macropain subunit MB1 (Homo sapiens); experiment: Inhibition of MG132 binding to beta5 subunit of 20S proteasome in human HeLa cells at 1 uM by Western blotting analysis; format: cell-based
Method in brief: (§4)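 Competition in intact HeLa cells. Cells were preincubated 1 h at 37 °C in serum-free medium with various concentrations of MG132, then given 1.0 µM dansyl-KF33955 for another hour. Cells were pelleted, lysed by sonication in urea/thiourea denaturing buffer, and resolved by SDS-PAGE. Remaining β subunit labeling was detected by anti-dansyl immunoblot.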

[13] = target: T1, Proteasome Macropain subunit MB1 (Homo sapiens); experiment: Binding affinity to 20S proteasome beta5 subunit in human erythrocyte at 1 uM after 1 hr by Western blotting analysis
Method in brief: (§5)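 Purified human erythrocyte 20S core particle solution incubated with 1.0 µM dansyl-KF33955 for various times, then diluted directly in 2× denaturing buffer (urea/thiourea/CHAPS/Triton, pH 8.8). Proteins resolved by SDS-PAGE and transferred to PVDF. Labeled β subunits detected by immunoblot with anti-dansyl monoclonal antibody and ECL.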

[14] = target: T2, Proteasome component C5 (Homo sapiens); experiment: Binding affinity to 20S proteasome beta-1 subunit in human erythrocyte at 1 uM after 1 hr by Western blotting analysis; method in brief: as §5
[15] = target: T2, Proteasome component C5 (Homo sapiens); experiment: Binding affinity to 20S proteasome beta-1 subunit in human erythrocyte at 1 uM after 0.5 hr by Western blotting analysis; method in brief: as §5
[16] = target: T1, Proteasome Macropain subunit MB1 (Homo sapiens); experiment: Inhibition of clasto-lactacystin binding to beta5 subunit of 20S proteasome in human HeLa cells at 1 uM by Western blotting analysis; format: cell-based
[17] = target: Proteasome Macropain subunit (Homo sapiens) (UniProt P49721); experiment: Binding affinity to 20S proteasome beta2 subunit in human erythrocyte at 1 uM by Western blotting analysis; method in brief: as §5
[18] = target: T1, Proteasome Macropain subunit MB1 (Homo sapiens); experiment: Binding affinity to 20S proteasome beta5 subunit in human erythrocyte at 1 uM by Western blotting analysis; method in brief: as §5
[19] = target: Proteasome Macropain subunit (Homo sapiens) (UniProt P49721); experiment: Binding affinity to 20S proteasome beta2 subunit in human erythrocyte at 1 uM after 1 hr by Western blotting analysis; method in brief: as §5
[20] = target: Proteasome Macropain subunit (Homo sapiens) (UniProt P49721); experiment: Binding affinity to 20S proteasome beta2 subunit in human erythrocyte at 1 uM after 0.5 hr by Western blotting analysis; method in brief: as §5
[21] = target: T2, Proteasome component C5 (Homo sapiens); experiment: Inhibition of MG132 binding to beta-1 subunit of 20S proteasome in human HeLa cells at 1 uM by Western blotting analysis; format: cell-based; method in brief: as §4
[22] = target: T2, Proteasome component C5 (Homo sapiens); experiment: Binding affinity to 20S proteasome beta-1 subunit in human erythrocyte at 1 uM by Western blotting analysis; method in brief: as §5

Proteasome Macropain subunit (Homo sapiens), sequence (P49721 whole entry): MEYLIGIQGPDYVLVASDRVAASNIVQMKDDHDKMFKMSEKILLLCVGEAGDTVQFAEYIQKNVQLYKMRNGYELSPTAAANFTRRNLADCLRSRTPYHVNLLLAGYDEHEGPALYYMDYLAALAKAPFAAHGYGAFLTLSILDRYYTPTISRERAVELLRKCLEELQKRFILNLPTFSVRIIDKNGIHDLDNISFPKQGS

Activity [12] | Activity [21] | SMILES | pIC50 (HeLa) | pIC50 [1] | pIC50 [2] | pIC50 [3] | Activity [6] | Activity [16] | also measured
– | – | CC[C@H](C)[C@@H]1C(=O)O[C@H]1C(=O)N[C@H]1C[C@H]1C[C@H](NC(=O)[C@H](C)N)C(=O)O [BELACTOSIN A] | 4.43 | 6.09 | 5.31 | 4.85 | – | – | –
Active | Active | CC[C@H](C)[C@@H]1C(=O)O[C@H]1C(=O)N[C@H]1C[C@H]1C[C@H](NC(=O)[C@H](C)NC(=O)CCCCCNS(=O)(=O)c1cccc2c(N(C)C)cccc12)C(=O)OCc1ccccc1 | 5.01 | 7.54 | 5.68 | 6.82 | Active | Active | Activity [4]: tde; Activity [5]: tde; Activity [7]: Active; Activity [8]: tde; Activity [9]: Active; Activity [10]: Active; Activity [11]: Active; Activity [13]: Active; Activity [14]: Active; Activity [15]: Active; Activity [17]: Active; Activity [18]: Active; Activity [19]: Active; Activity [20]: Active; Activity [22]: Active
Active | Active | CC(C)C[C@@H](C=O)NC(=O)[C@H](CC(C)C)NC(=O)[C@H](CC(C)C)NC(=O)OCc1ccccc1 [MG-132] (Cbz-Leu-Leu-Leu-aldehyde) | – | 7.96 | 5.68 | 6.92 | – | – | –
– | – | CC(C)[C@H](O)[C@]12NC(=O)[C@H](C)[C@@H]1OC2=O | – | 7.54 | 6.16 | 5.08 | Active | Active | –
– | – | CC[C@H](C)[C@@H]1C(=O)O[C@H]1C(=O)N[C@H]1C[C@H]1C[C@H](NC(=O)[C@H](C)N)C(=O)OCc1ccccc1 | 6.30 | 6.47 | 6.35 | 5.43 | – | – | –
